Bioassay records as filed in PubChem.
STAT1 blocker – STAT1 signaling inhibitors, primary screen, cell-based, HTS, luciferase reporter. NIH 3T3 STAT1-luciferase reporter, IFN-gamma, luminescence. inhibition, % at 5.5 µM. 200,000 tested, 0.35% active;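 active = inhibition above a set limit, the mean inhibition across all tested compounds plus 3 SD, cut at about 34% in these data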;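 also: 0% = IFN-gamma with DMSO and 100% = IFN-gamma with 300 µM nifuroxazide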
STAT3 act – IL-6 driven STAT3 reporter potentiators, primary screen, U3A cells, luciferase, luminescence, MLSCN library | IL-6 STAT3-luciferase reporter; 100% = signal with IL-6 EC80 alone | activation (% of control), % at 5.6 µM | 190,000 tested, 0.91% active | AID 871, 2007;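 active = activation above the screen-wide mean of compound activation plus 3 SD, cut at about 130% in these data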;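 also: 0% = background luminescence of wells with medium and substrate only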
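Material: STAT1-lacking human U3A cells, STAT3 luciferase reporter | Benchmarks: IL-6-only wells as 100% reference | Probe or stimulus: IL-6 (33 ng/mL) | Timing: Compound 1 h, then IL-6 6 h at 37 °C | Detection: Luminescence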
HSP90 inh – HSP90 inhibitors, primary screen, cell lysate, luminescence; AID 1789, 2009; 290,000 tested, 0.91% active; inhibition, % at 5.6 µM; Rabbit reticulocyte lysate, luciferase refolding luminescence, 3 h; Heat shock protein HSP 90 (rabbit reticulocyte lysate; luciferase refolding);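 active = inhibition above the screen-wide mean plus 3 SD, computed separately per campaign, cut at about 16% in these data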;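 also: 0% = DMSO wells and 100% = 60 µM geldanamycin wells; inhibitors lower the luminescence because luciferase stays unfolded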
STAT3 blocker – IL-6 driven STAT3 reporter inhibitors, primary screen, U3A cells, luciferase, luminescence, MLSCN library; inhibition, % at 5.5 µM; IL-6 STAT3-luciferase reporter; host cell line lacks STAT1; 190,000 tested, 0.89% active; AID 862, 2007;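 active = inhibition above the mean inhibition across all screened compounds plus 3 SD, cut at about 44% in these data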;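 also: 0% = DMSO only wells and 100% = 100 µM nifuroxazide control wells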
HSP90 inh confirm – HSP90 inhibitors, confirmation, cell lysate, luminescence; shares compounds with HSP90 inh; rabbit reticulocyte lysate, luciferase refolding luminescence, 3 h; inhibition, % at 5.9 µM; 2,300 tested, 64% active; in the data active = inhibition above about 18%;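 also: 0% = vehicle wells and 100% = reference inhibitor wells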
FLuc counter – firefly luciferase inhibitors, HSP90 counter-screen, confirmation, artefact control for HSP90 inhibitor project, biochemical, luminescence, triplicate. shares compounds with HSP90 inh. purified native firefly luciferase. inhibition, % at 5.9 µM. 2,300 tested, 48% active. AID 1847, 2009;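 active = inhibition above the mean inhibition of all tested sample wells plus 3 SD, cut at about 10% in these data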;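 also: 0% = DMSO with luciferase and 100% = wells lacking luciferase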
Target sequence (P08659 whole entry, looked up): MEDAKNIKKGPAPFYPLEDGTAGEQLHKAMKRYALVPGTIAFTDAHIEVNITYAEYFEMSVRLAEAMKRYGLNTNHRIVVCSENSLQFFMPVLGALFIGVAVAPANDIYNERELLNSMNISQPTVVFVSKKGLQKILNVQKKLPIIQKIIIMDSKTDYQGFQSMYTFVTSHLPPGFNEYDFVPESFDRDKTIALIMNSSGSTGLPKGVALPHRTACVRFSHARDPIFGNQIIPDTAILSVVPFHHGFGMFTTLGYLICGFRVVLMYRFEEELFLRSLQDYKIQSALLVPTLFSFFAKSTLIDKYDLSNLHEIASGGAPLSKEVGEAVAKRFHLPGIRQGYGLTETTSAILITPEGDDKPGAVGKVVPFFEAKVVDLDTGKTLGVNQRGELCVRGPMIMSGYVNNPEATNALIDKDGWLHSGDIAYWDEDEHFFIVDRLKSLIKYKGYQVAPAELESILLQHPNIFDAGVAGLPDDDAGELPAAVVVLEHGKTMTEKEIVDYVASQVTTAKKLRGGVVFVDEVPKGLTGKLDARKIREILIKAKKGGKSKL
Numbers without * were called inactive; . = no result shown; ! = repeats disagree. Shown are actives, neighbours in structure and some others; about 2% of the full set was active somewhere.

SMILES | STAT1 blocker | STAT3 act | HSP90 inh | STAT3 blocker | HSP90 inh confirm | FLuc counter
CCN1CCN(Cc2ccc(NC(=O)c3ccc(C)c(NC(=O)c4cccc(-c5cn[nH]c(=O)c5)c4)c3)cc2C(F)(F)F)CC1 | . | . | 20* | . | 19* | -8
COc1cc2c(cc1OC)C(COc1ccc([N+](=O)[O-])cc1)N(C(C)=O)CC2 (configuration not stated) | . | . | -7 | . | . | .
CCCc1cc(=O)oc2cc(OCc3ccc(C(=O)O)cc3)ccc12 | . | . | 22* | . | 16 | -22
COC1C(C)=C(C)C(=O)N1Cc1ccc(F)cc1 (configuration not stated) | . | . | 2 | . | . | .
OCCC1CN(Cc2ccon2)CCN1Cc1ccccc1 (configuration not stated) | 6 | 108 | 1 | -4 | . | .
Cc1ccc2c(c1)C(c1ccccc1)N(C(=O)c1c(F)cccc1Cl)CC(=O)N2 (configuration not stated) | . | . | 17* | . | 4 | -4
CSc1ccccc1NC(=O)COc1ccc(Cl)cc1Cl | -2 | 90 | 2 | 7 | . | .
CC(C)Sc1nc(SCC(=O)NCc2ccco2)c2c3c(sc2n1)COC(C)(C)C3 | -27 | 118 | 21* | -15 | 36* | 1
Cc1cc(/C=N/NC(N)=S)c(C)n1-c1ccc(Br)cc1 | -14 | 107 | 7 | -2 | . | .
COCCNc1ccc(S(=O)(=O)N2CCCC2)cn1 | -7 | 104 | -2 | -1 | . | .
N/C(=N\OC(=O)c1ccc([N+](=O)[O-])cc1Cl)c1ccccn1 | . | . | 67* | . | 61* | 90*
Fc1cccc(NC(=S)Nc2cccc3ccccc23)c1 | . | . | 5 | . | . | .
CNC(=S)N1CCN(c2nc(-c3ccc(Cl)cc3)cs2)CC1 | . | . | -3 | . | . | .
Cc1cc(C(=O)CSc2nnc3ccccn23)c(C)n1-c1ccccc1 | 67* | 18 | 62* | 96* | 86* | 79*
O=C(Nc1ccccc1C(=O)O)c1ccc2ccccc2n1 | 0 | 118 | 2 | -11 | . | .
Cc1ccc(S(=O)(=O)/N=C2\C=C(Nc3cccc(C(=O)O)c3)C(=O)c3ccccc32)c(C)c1 | . | . | 92* | . | 90* | -17
CCc1nnc(NC(=O)c2n[nH]c(=O)c3ccccc23)s1 | . | . | 26* | . | -6 | -9
O=C(Nc1ccccc1Oc1ccccc1)c1cc([N+](=O)[O-])ccc1Cl | 5 | 98 | 2 | 2 | . | .
C=CCOC(=O)c1sc(NC(=O)c2ccc(OC)cc2)nc1C | -8 | 87 | 55* | 20 | 60* | -11
Cc1ccc(NC(=O)Cn2nc(C)c3ccccc3c2=O)cc1F | -7 | 106 | 5 | -2 | . | .
Cc1ccc(S(=O)(=O)/N=C2/C=C(Sc3ncn[nH]3)C(=O)c3ccccc32)c(C)c1 | 4 | 142* | 85* | -55 | 44* | 38*
COc1ccc(NC(=O)c2noc3c2CCC3)cc1 | -42 | 97 | 27* | 10 | 20* | 31*
N#Cc1cc2c(nc1SCC(=O)N1CCOCC1)CCCCC2 | -15 | 106 | 54* | 0 | 1 | -5
Cc1cccc(OCCCC(=O)Nc2ccc(S(=O)(=O)Nc3ncccn3)cc2)c1C | . | . | 25* | . | 1 | -5
CC(C)c1ccc2nc(NC(=O)C3CC3)sc2c1 | . | . | -3 | . | . | .
SMILES | STAT1 blocker | STAT3 act | HSP90 inh | STAT3 blocker | HSP90 inh confirm | FLuc counter
O=C1NC(=O)/C(=C\c2ccc(N3CCOCC3)o2)N1 | 3 | 96 | 6 | 8 | . | .
c1coc(CNc2nc(-c3cccs3)cs2)c1 | -31 | 96 | 18* | 6 | 7 | -26
CC(=N\NC(=O)c1ccccc1)/C(=N/O)C(=O)Nc1ccccc1 | . | . | 73* | . | -1 | -5
O=C(/C=C/Nc1ccc(Br)cc1F)c1ccccc1 | 47* | 23 | 23* | 90* | 84* | 78*
CCOC(=O)C1C(=O)CC(C)(O)C(C(=O)OCC)C1c1ccc(N(CC)CC)cc1 (configuration not stated) | 5 | 103 | -2 | -1 | . | .
CSc1ccccc1NC(=O)C1CCN(S(C)(=O)=O)CC1 | . | . | -3 | . | . | .
O=C1CC(C(=O)O)S/C(=N\N=C\c2ccc(Br)cc2)N1 (configuration not stated) | . | . | 27* | . | 22* | -14
C/C(=N\NC(=O)c1cc(C)[nH]n1)c1cccs1 | -8 | 75 | 0 | 33 | . | .
Cc1ccc(NC(=S)Nc2cccc3ccccc23)cc1F | . | . | 19* | . | 30* | -11
